Entries after “also recorded” stand apart in the source; their conditions may differ.
What was measured:
[1] = test system: replication fork substrates; details: ref K. Kepple, Ph.D. Thesis, 2006; cited from earlier work
human RAD54 protein = details: cited from earlier work
RecG helicase = details: cited from earlier work
RuvABC complex = details: cited from earlier work
protein-free HJ DNA [2] = details: cited from earlier work
HJ substrate [3] = experiment: 2-AP fluorescence quenching, HJ substrate; assay type: binding; details: center of both HJ and replication forks
Procedure, shortened: (§1)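 Substrates were annealed from oligos (boiled 5 min, slow-cooled), gel-purified on native 12% PAGE and quantified spectrophotometrically. After ≥10 min equilibration, emission was read at 330–430 nm (excitation 315 nm). Adenine-substituted spectra were subtracted, and fold decrease at 370 nm was taken versus no peptide.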

HJ-4AP1 = experiment: 2-AP fluorescence titration of additional peptides, HJ-4AP1; assay type: binding; details: for 2-AP quenching / interaction with 4AP1 in HJ: 0.2 μM substrate, pH 7.8, 100 mM NaCl, 1.6% DMSO, peptide dimer 0.05-6.4 μM
Procedure, shortened: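 Test peptides (C-terminal amides, dissolved in DMSO) titrated as dimers at 0.05, 0.2, 0.8, 3.2 and 6.4 μM into 0.2 μM 2-AP-labelled HJ in 20 mM Tris-HCl pH 7.8, 100 mM NaCl, 1 mM EDTA, 1.6% DMSO at 24°C. Equilibrated ≥3 min with stirring. Excitation 315 nm, emission 365–375 nm. Adenine-substituted junction spectrum subtracted.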

[4] = test system: replication fork substrate; experiment: 2-AP fluorescence quenching, replication fork; assay type: binding; details: 2-AP fluorescence-based solution assay
Procedure, shortened: as §1

protein-free HJ DNA [5] = experiment: peptide/RecG band shift assay on HJ; assay type: binding; details: data not shown
Cre/HJ complex = details: cited from earlier work
(WRWYCR)2 [6] = target: T1, (WRWYCR)2 (synthetic); experiment: EMSA
T1 chain: WRWYCR

RecG = target: T2, RecG (Escherichia coli, UniProt P24230 1-693); experiment: EMSA
T2 sequence: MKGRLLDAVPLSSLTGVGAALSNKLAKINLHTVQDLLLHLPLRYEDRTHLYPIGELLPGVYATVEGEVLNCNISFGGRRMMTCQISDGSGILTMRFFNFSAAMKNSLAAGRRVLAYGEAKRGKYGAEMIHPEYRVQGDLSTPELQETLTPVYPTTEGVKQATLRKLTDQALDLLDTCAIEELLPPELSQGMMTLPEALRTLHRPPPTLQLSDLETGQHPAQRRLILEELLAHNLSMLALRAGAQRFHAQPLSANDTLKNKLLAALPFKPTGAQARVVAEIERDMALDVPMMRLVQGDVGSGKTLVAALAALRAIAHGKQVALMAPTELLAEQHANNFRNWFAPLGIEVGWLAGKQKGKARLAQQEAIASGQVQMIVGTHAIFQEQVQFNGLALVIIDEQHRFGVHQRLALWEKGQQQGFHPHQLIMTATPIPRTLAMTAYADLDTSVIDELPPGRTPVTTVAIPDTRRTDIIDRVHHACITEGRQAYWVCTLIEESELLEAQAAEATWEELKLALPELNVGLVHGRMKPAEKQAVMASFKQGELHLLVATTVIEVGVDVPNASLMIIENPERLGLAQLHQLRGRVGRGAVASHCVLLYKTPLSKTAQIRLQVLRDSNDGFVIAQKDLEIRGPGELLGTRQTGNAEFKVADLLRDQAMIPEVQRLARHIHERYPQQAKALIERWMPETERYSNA

(WRWYCR)2 [7] = target: T1, (WRWYCR)2; experiment: 2-AP fluorescence quenching
(WRWYCR)2 [8] = target: T1, (WRWYCR)2; experiment: 2-AP fluorescence quenching
WKHYNY = target: T3, WKHYNY (synthetic); experiment: 2-AP fluorescence quenching
T3 chain: WKHYNY

(KWWCRW)2 = target: T4, (KWWCRW)2 (synthetic); experiment: 2-AP fluorescence quenching
T4 chain: KWWCRW

flayed duplex DNA = details: cited from earlier work
HJ substrate [9] = experiment: dissociation from HJ; assay type: binding
[10] = test system: central thymine bases of HJ; details: bound to HJ; cited from earlier work

(KWWCRW)2 (disulfide)
binding to replication forks by band shift [1]: unable to detect binding
inhibition of D-loop unwinding activity (human RAD54 protein): inhibit the D-loop unwinding activity
inhibition of unwinding of branched DNA substrates by RecG (RecG helicase): inhibit unwinding of branched DNA substrates
inhibition of HJ resolution by RuvABC (RuvABC complex): inhibit
IC50 (RuvABC complex; read-out: IC50, RuvABC): ~50 nM
binding to free HJ DNA (protein-free HJ DNA [2]): bind specifically to free HJ DNA
potency relative to (WRWYCR)2 (protein-free HJ DNA [2]; data not shown): nearly as potent as (WRWYCR)2
binding to protein-free junctions (protein-free HJ DNA [2]; gel shift and footprinting assays, data not shown): binds to protein-free junctions
quenching of 2-AP in the center of HJ and replication forks (HJ substrate [3]): quench the fluorescence of 2-AP bases
2-AP quenching / interaction with 4AP1 in HJ (HJ-4AP1): interacts with 4AP1 in the HJ substrate

KWWCRW
binding to replication fork-like substrates [4]: bind to replication fork-like substrates

WKHYNY
binding to protein-free HJ (protein-free HJ DNA [5]; gel shift assays): has not been detected; also recorded: does not bind protein-free junctions
quenching effect on 2-AP with Cre/HJ complex (Cre/HJ complex): concentration-dependent quenching effect on 2-AP
2-AP quenching / interaction with 4AP1 in HJ (HJ-4AP1): does not interact; also recorded: almost no quenching
2-AP quenching (HJ-4AP1; up to 32-fold excess of peptide dimer (6.4 μM)): little if any effect

WRWYCR
binding to replication fork-like substrates [4]: bind to replication fork-like substrates

B1: HJ (oligos 1-4) (structured_DNA)
DNA 1: CGCGGTACGGCCGGAAGCCTGCTTTTTTATACAAGCTTAACTCCC
DNA 2: GGGAGTTAAGCTTGTATAAATGAGGTACTGTTAGGAATTCTCCAAGTGACTACGG
DNA 3: CCGTAGTCACTTGGAGAATTCCTAACAGTACCTCATTTATACCTGCAGCCGACGC
DNA 4: GCGTCGGCTGCAGGTATAAAAAAGCAGGCTTCCGGCCGTACCGCG
Kd ((WRWYCR)2 [6]): 12.5 nM
binding result (RecG): binds

B2: Fork-4AP2 (complete fork) (structured_DNA)
DNA 1: CGCGGTACGGCCGGAAGCCTGGTTTACAATGCAAGCTTGACTGGCAGCCC
DNA 2: GCGTCGAGTCGGCTGCAGAGGTATAAAACCAGGCTTCCGGCCGTACCGCG
DNA 3: GGGCTGCCAGTCAAGCTTGCATTGT
DNA 4: TATACCTCTGCAGCCGACTCGACGC
modifications: one A of strand 4 is 2-aminopurine (AP2; underline lost)
binding signal ((WRWYCR)2 [7]): 2 fold quenching (max)
Kd ((WRWYCR)2 [8]): 63.5 ± 12 nM

B3: HJ-4AP2 (structured_DNA)
DNA 1: B2 DNA 1
DNA 2: GGGCTGCCAGTCAAGCTTGCATTGTTGGAGGTACTGTTAGGAATTCTCCAAGTGACTCGG
DNA 3: CCGAGTCACTTGGAGAATTCCTAACAGTACCTCCATATACCTCTGCAGCCGACTCGACGC
DNA 4: B2 DNA 2
modifications: one A near junction center of strand 4 is 2-aminopurine (AP2; underline lost)
Kd ((WRWYCR)2 [8]): 14.3 ± 3.2 nM

B4: HJ-4AP1 (structured_DNA)
DNA 1: B2 DNA 1
DNA 2: B3 DNA 2
DNA 3: B3 DNA 3
DNA 4: B2 DNA 2
modifications: one A of strand 4 is 2-aminopurine (AP1; underline lost)
binding result (WKHYNY): no binding
binding result ((KWWCRW)2): binds

B5: Lag-4AP2 (lagging strand fork) (structured_DNA)
DNA 1: B2 DNA 1
DNA 2: B2 DNA 2
DNA 3: TATACCTCTGCAGCCGACTCGACGC
modifications: one A of strand 4 is 2-aminopurine (AP2; underline lost)
Kd ((WRWYCR)2 [8]): 79.2 ± 17.3 nM

B6: Lead-4AP2 (leading strand fork) (structured_DNA)
DNA 1: B2 DNA 1
DNA 2: B2 DNA 2
DNA 3: GGGCTGCCAGTCAAGCTTGCATTGT
modifications: one A of strand 4 is 2-aminopurine (AP2; underline lost)
Kd ((WRWYCR)2 [8]): 132 ± 32.8 nM

B7: Flayed-4AP2 (structured_DNA)
DNA 1: B2 DNA 1
DNA 2: B2 DNA 2
modifications: one A of strand 4 is 2-aminopurine (AP2; underline lost)
Kd ((WRWYCR)2 [8]): 628 ± 107 nM

GCGTCGAGTCGGCTGCAGAGGTATAAAACCAGGCTTCCGGCCGTACCGCG (ssDNA, one A is 2-aminopurine (AP2; underline lost)) [Oligo (strand 4 AP2)]
Kd ((WRWYCR)2 [8]): 731 ± 134 nM

B8: RecG: monomeric RecG helicase of Escherichia coli (protein, UniProt P24230 1-693, looked up)
ATP-dependent DNA helicase …: T2 sequence
fold lower affinity for flayed DNA than HJ (flayed duplex DNA): ≤ 100 fold
time for half of bound RecG to dissociate (HJ substrate [9]; 0.02 μM RecG, 1 nM labeled HJ, 0.2 μM unlabeled HJ, 4°C): 25 min
dissociation faster than peptide complex (HJ substrate [9]; RecG/HJ vs (WRWYCR)2/HJ): ~2 X
Kd of RecG by gel mobility shift relative to peptide (protein-free HJ DNA [5]; 50 ng nonspecific dsDNA): very similar
increase in KMnO4 sensitivity of central thymine bases [10]: ~2 fold
